From article PMC4782725 (The Journal of Organic Chemistry, 2016)

How the values were obtained:
A2058 (melanoma) = assay: proliferative cell growth inhibition assay, A2058; assay type: cell-based; details: Homo sapiens, A2058, read-out: IC50(cell line) A2058
Summary of the method: (§1)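 Cell viability assays, run on proliferating tumour lines and on quiescent IMR-90 immortalized human fibroblasts, gave IC50 values. Cell preparation and sample handling were automated. The automation protocol changed between the earlier and the later test series.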

[1] = test system: wide range of cancer cell lines; details: initially reported; cited from earlier work
HCT-116 (colon cancer) [2] = assay: cell viability assay, HCT-116; assay type: cell-based; details: Homo sapiens, HCT-116, read-out: IC50(HCT-116)
Summary of the method: as §1

HCT-116 (colon cancer) [3] = assay: proliferative cell growth inhibition assay, HCT-116; assay type: cell-based; details: Homo sapiens, HCT-116, read-out: IC50(cell line) HCT-116
Summary of the method: as §1

[4] = test system: quiescent IMR-90 immortalized human fibroblasts; assay: IMR-90 cytotoxicity assay; assay type: cell-based; details: IMR-90, read-out: IC50(cell line) IMR-90
Summary of the method: as §1

[5] = test system: H522-T1 (nonsmall cell lung cancer); assay: proliferative cell growth inhibition assay, H522-T1; assay type: cell-based; details: H522-T1, read-out: IC50(cell line) H522-T1
Summary of the method: as §1

For `C=C(C)CC(OC)[C@H](O)C(=O)N[C@@H](OC)[C@@H]1C[C@@H](O)C(C)(C)[C@@H](C[C@H](O)[C@@H](C)[C@H]2Cc3c(C)c(O)cc(O)c3C(=O)O2)O1` (single isomer, unassigned; (+)) [compound 1, (+)-irciniastatin A], the IC50 (A2058 (melanoma)) is listed as 0.4 nM, the “differential activities against cancer cell lines” value [1] is listed as greater than 10000 fold and the IC50 (HCT-116 (colon cancer) [2]) is listed as 0.2 nM. The IC50 (HCT-116 (colon cancer) [3]) was 4 nM, the IC50 [4] was 27 nM and the IC50 [5] was 1 nM.
